According to ChEMBL document CHEMBL3808283, “Biological Characterization and in Vivo Assessment of the Activity of a New Synthetic Macrocyclic Antifungal Compound” (J Med Chem, 2016):
Values after ≈ are worked out from the molar mass of the structure shown. Active and inactive are the calls of the source. No cut-off for these calls is given here.

Assays:
[1] = tested on: Candida albicans; test: Upregulation of orf19.1887 gene expression in Candida albicans SC5314 at 3 uM after 15 mins by microarray method relative to control; type: functional
How it was run: (§1)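 Log-phase cultures in liquid YEPD were exposed to 3 µM compound (final) for 15 or 45 min, with untreated controls sampled at the same times, in three biological replicates. Total RNA was extracted by glass-bead/phenol-chloroform disruption and integrity-checked. One-color Cy3-labelled cRNA (600 ng) was hybridized for 17 h at 65 °C to 8 × 15K arrays, and fold change was taken versus control.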

[2] = tested on: Candida albicans; test: Upregulation of IFU5 gene expression in Candida albicans SC5314 at 3 uM after 45 mins by microarray method relative to control; type: functional
How it was run: (§2)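 Log-phase C. albicans SC5314 in liquid YEPD exposed to 3 µM final for 15 or 45 min; untreated controls taken at the same time points. Three biological replicates. RNA extracted by glass-bead/phenol-chloroform method and integrity checked. One-color Cy3-labeled cRNA (600 ng) hybridized 17 h at 65 °C to 8 × 15K arrays. Expression expressed as fold change versus control.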

[3] = tested on: Magnusiomyces capitatus; test: Antifungal activity against Geotrichum capitatum measured at 48 hrs by broth dilution assay; type: functional
How it was run: (§3)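 EUCAST broth microdilution, including the update for non-fermenting yeasts (Cryptococcus, Geotrichum), on clinical and reference yeast isolates. Incubated at 37 °C and read at 24, 48 and 72 h. MIC taken as the lowest concentration with no visible growth. For Cryptococcus and Geotrichum, MICs were read only once growth was visible in the control row.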

[4] = tested on: Candida albicans; test: Upregulation of LCB4 gene expression in Candida albicans SC5314 at 3 uM after 15 mins by microarray method relative to control; type: functional; how it was run: as §2
[5] = tested on: Candida albicans; test: Upregulation of orf19.7336 gene expression in Candida albicans SC5314 at 3 uM after 45 mins by microarray method relative to control; type: functional; how it was run: as §1
[6] = tested on: Candida parapsilosis; test: Antifungal activity against Candida parapsilosis ATCC 34136 measured at 48 hrs by broth dilution assay; type: functional; details: Lodderomyces parapsilosis, ATCC 34136, 48 h; how it was run: as §3
[7] = tested on: Candida albicans; test: Antifungal activity against Candida albicans ATCC 60193 measured at 48 hrs by broth dilution assay; type: functional; details: ATCC 60193, 48 h; how it was run: as §3
[8] = tested on: Candida albicans; test: Antifungal activity against fluconazole-susceptible Candida albicans ATCC 90028 in immunocompetent Balb/c mouse candidiasis model assessed as reduction in CFU count in kidney at 20 to 40 mg/kg/day, ip regime measured on day 7 post infection; type: functional, organism-based
How it was run: (§4)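 Immunocompetent BALB/c mice, 10 per strain group, injected in the lateral tail vein with 7 × 10^4 CFU of C. albicans in 200 µL sterile saline. Compound given ip daily, 100 µL of 0.1 mg/mL in DMSO/PEG 400 2:1; fluconazole control ip at 8 mg/kg/day. On day 7, spleen and kidneys were excised, weighed and homogenized in saline, then plated on YPD agar for 2 days at 30 °C. Read-out CFU/g; Wilcoxon rank-sum test, P<0.05.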

[9] = tested on: Candida albicans; test: Upregulation of CRZ2 gene expression in Candida albicans SC5314 at 3 uM after 45 mins by microarray method relative to control; type: functional; how it was run: as §2
[10] = tested on: Candida albicans; test: Upregulation of TAC1 gene expression in Candida albicans SC5314 at 3 uM after 15 mins by microarray method relative to control; type: functional; how it was run: as §2
[11] = tested on: Candida albicans; test: Upregulation of CDR1 gene expression in Candida albicans SC5314 at 3 uM after 15 to 45 mins by qRT-PCR method; type: functional, organism-based
How it was run: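 Log-phase C. albicans treated at 3 µM. RNA extracted with glass-bead disruption, then DNase-treated (10 µg per preparation). Target gene CT values were normalized to an endogenous reference. Fold change calculated as mean normalized expression of samples relative to a selected control.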

[12] = tested on: Candida albicans; test: Fungicidal activity against Candida albicans ATCC 60193 at 5 uM up to 24 hrs by time kill assay relative to control; type: functional
How it was run: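 EUCAST broth microdilution at 37 °C. From wells at MIC, 2×, 4× and 8× MIC, 10 µL aliquots were taken, serially 10-fold diluted in saline and plated on Sabouraud dextrose agar. Plates were incubated at 37 °C for 24/48 h, and 48 h for Cryptococcus and Geotrichum. Done in duplicate, detection limit 10 CFU/mL. A drop of at least 3 Log10 CFU/mL from the initial inoculum in 24 h counts as fungicidal; a smaller drop counts as fungistatic.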

[13] = tested on: Candida albicans; test: Antifungal activity against Candida albicans ATCC 60193 up to 96 hrs by broth dilution assay; type: functional
[14] = tested on: Candida parapsilosis; test: Antifungal activity against Candida parapsilosis 64E measured at 72 hrs by broth dilution assay; type: functional; details: Lodderomyces parapsilosis; how it was run: as §3
[15] = tested on: Candida albicans; test: Upregulation of orf19.6873.1 gene expression in Candida albicans SC5314 at 3 uM after 15 mins by microarray method relative to control; type: functional; how it was run: as §1
[16] = tested on: Candida parapsilosis; test: Antifungal activity against Candida parapsilosis 64E measured at 24 hrs by broth dilution assay; type: functional; details: Lodderomyces parapsilosis; how it was run: as §3
[17] = tested on: Candida albicans; test: Upregulation of CDR1 gene expression in Candida albicans SC5314 at 3 uM after 45 mins by microarray method relative to control; type: functional; how it was run: as §2
[18] = tested on: Candida tropicalis; test: Ratio of MIC at 24 hrs to MIC at 48 hrs for Candida tropicalis 86E; type: functional
How it was run: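 MICs by EUCAST broth microdilution, with the update for non-fermenting yeasts, incubated at 37 °C. Read at 24, 48 and 72 h as the lowest concentration preventing visible growth.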

[19] = tested on: Candida albicans; test: Antifungal activity against Candida albicans ATCC 60193 measured at 24 hrs by broth dilution assay; type: functional; details: ATCC 60193, 24 h; how it was run: as §3
[20] = tested on: Candida albicans; test: Upregulation of IFU5 gene expression in Candida albicans SC5314 at 3 uM after 15 mins by microarray method relative to control; type: functional; how it was run: as §2
[21] = tested on: Candida albicans; test: Antifungal activity against wild type Candida albicans CAF2-1 at 10 uM by serial dilution assay; type: functional, organism-based
[22] = tested on: Candida albicans; test: Antifungal activity against azole-susceptible Candida albicans isolate DSY294 in immunocompetent Balb/c mouse candidiasis model assessed as reduction in CFU count in spleen at 40 mg/kg/day, ip regime measured on day 7 post infection; type: functional, organism-based; how it was run: as §4
[23] = tested on: Candida albicans; test: Antifungal activity against azole-susceptible Candida albicans isolate DSY294 in immunocompetent Balb/c mouse candidiasis model assessed as reduction in CFU count in kidney at 40 mg/kg/day, ip regime measured on day 7 post infection; type: functional, organism-based
How it was run: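 Immunocompetent BALB/c mice, groups of 10, were injected in the lateral tail vein with 7 × 10^4 CFU of C. albicans in 200 µL saline. Drug was given ip daily at 40 mg/kg/day in DMSO/PEG 400 2:1 (0.1 mg/mL, 100 µL). Kidneys were taken on day 7, homogenized and plated on YPD agar for 2 days at 30 °C. Read-out was CFU/g; Wilcoxon rank-sum test, P<0.05.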

[24] = tested on: Nakaseomyces glabratus; test: Antifungal activity against Candida glabrata 70 measured at 24 hrs by broth dilution assay; type: functional; details: Nakaseomyces glabratus, 70, 24 h; how it was run: as §3
[25] = tested on: Cryptococcus neoformans; test: Antifungal activity against Cryptococcus neoformans measured at 48 hrs by broth dilution assay; type: functional, organism-based; how it was run: as §3
[26] = tested on: Candida albicans; test: Antifungal activity against Candida albicans 53T measured at 48 hrs by broth dilution assay; type: functional; how it was run: as §3
[27] = tested on: Candida albicans; test: Upregulation of ARE2 gene expression in Candida albicans SC5314 at 3 uM after 45 mins by microarray method relative to control; type: functional; how it was run: as §2

C/C=C/CNC(=N)NCCCCCCCCN1CCCCCCCCNC(=N)NC1=O was tested, and the “fold change (FC)” value [1] was 2.19, the “fold change (FC)” value [2] was 2.58 and the MIC [3] was 10 µM (≈ 4.36 µg/mL). The “fold change (FC)” value [4] was 2.04, the “fold change (FC)” value [5] was 3.49 and the MIC [6] was 80 µM (≈ 34.9 µg/mL). For the same molecule, the MIC [7] was 5 µM (≈ 2.18 µg/mL), the Activity [8] was “Active” and the “fold change (FC)” value [9] was 2.66. For the same molecule, the “fold change (FC)” value [10] was 2.79, the Activity [11] was “Active” and the Activity [12] was 99.9%. For the same molecule, the Activity [13] was “Active”, the MIC [14] was 40 µM (≈ 17.4 µg/mL) and the “fold change (FC)” value [15] was 2.16. The MIC [16] was 20 µM (≈ 8.71 µg/mL), the “fold change (FC)” value [17] was 3.75 and the Ratio [18] was 2. The MIC [19] was 5 µM (≈ 2.18 µg/mL), the “fold change (FC)” value [20] was 1.63 and the Activity [21] was “Active”. The Activity [22] was “Active”, the Activity [23] was “Active” and the MIC [24] was over 80 µM. For the same molecule, the Activity [25] was “Active”, the MIC [26] was 5 µM (≈ 2.18 µg/mL) and the “fold change (FC)” value [27] was 2.88.
